Measured values as given in ChEMBL document CHEMBL1765057, “Pyrazolo[4,3-d]pyrimidine bioisostere of roscovitine: evaluation of a novel selective inhibitor of cyclin-dependent kinases with antiproliferative activity” (J Med Chem, 2011).
pIC50: −log10 of the molar value. Activity calls are given as the source filed them. The calls are words filed in the database; no cut-off is given here.

What was measured:
U2OS [1] = test: Reduction of homologous recombination in human DR-U2OS-GFP cells expressing I-SceI nuclease at 0.1 uM after 56 hrs […] relative to control; format: functional
[2] = target: Cyclin-dependent kinase 7/ cyclin H (Homo sapiens, UniProt P50613); test: Inhibition of human recombinant CDK7/cyclin H/MAT1; format: protein-complex assay
CDK9/cyclin T1 = CDK9/cyclin T1 (Homo sapiens, UniProt P50750); test: Inhibition of human recombinant CDK9/cyclin T1; format: protein-complex assay
[3] = target: Cyclin-dependent kinase 5/CDK5 activator 1 (Homo sapiens, UniProt Q00535); test: Inhibition of human recombinant CDK5/p35; format: protein-complex assay
[4] = target: Cyclin-dependent kinase 2/cyclin E1 (Homo sapiens, UniProt P24941); test: Inhibition of human recombinant CDK2/cyclin E; format: protein-complex assay
[5] = target: Ribosomal protein S6 kinase alpha-5 (Homo sapiens) (UniProt O75582); test: Inhibition of human recombinant MSK1 at 10 uM
[6] = target: T1, Retinoblastoma-associated protein (Homo sapiens) (UniProt P06400); test: Inhibition of retinoblastoma protein in human HT-29 cells assessed as reduction of CDK4 level at 2.5 to 40 uM after 24 hrs by immunoblotting; format: cell-based
T1 sequence (whole entry): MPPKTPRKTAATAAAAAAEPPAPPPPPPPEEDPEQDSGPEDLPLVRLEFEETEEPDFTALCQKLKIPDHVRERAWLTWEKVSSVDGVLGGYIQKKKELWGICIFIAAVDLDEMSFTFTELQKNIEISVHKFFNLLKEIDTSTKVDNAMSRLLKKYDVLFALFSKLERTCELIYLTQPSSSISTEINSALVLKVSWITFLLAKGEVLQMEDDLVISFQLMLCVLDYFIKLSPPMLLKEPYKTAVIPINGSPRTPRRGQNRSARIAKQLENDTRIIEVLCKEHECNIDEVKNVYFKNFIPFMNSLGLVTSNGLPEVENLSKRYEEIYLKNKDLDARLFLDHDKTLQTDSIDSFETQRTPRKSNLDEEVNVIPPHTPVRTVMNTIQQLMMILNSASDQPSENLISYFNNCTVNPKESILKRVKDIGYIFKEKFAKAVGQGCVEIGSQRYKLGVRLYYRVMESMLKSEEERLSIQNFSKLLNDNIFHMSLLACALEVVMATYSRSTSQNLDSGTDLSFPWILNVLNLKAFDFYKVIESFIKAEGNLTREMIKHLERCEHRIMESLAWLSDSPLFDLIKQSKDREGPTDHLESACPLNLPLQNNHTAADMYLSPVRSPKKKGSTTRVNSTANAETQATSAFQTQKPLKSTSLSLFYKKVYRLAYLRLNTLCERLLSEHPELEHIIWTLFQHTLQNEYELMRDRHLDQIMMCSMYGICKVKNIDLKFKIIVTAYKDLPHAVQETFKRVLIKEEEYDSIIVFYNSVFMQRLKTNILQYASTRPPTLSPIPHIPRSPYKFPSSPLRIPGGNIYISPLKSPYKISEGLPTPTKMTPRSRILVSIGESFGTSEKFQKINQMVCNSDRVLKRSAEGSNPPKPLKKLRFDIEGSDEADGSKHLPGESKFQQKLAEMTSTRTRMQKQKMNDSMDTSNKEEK

MCF7 [7] = test: Cell cycle arrest in human MCF7 cells assessed as decrease in S phase cell population after 24 hrs using propidium iodide and BrdU staining by flow cytometry; format: functional, cell-based
Summary of the method: (§1)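 Subconfluent MCF-7 cells were treated for 24 h at a range of concentrations. They were pulse-labelled with 10 μM BrdU for 30 min at 37 °C, then trypsinized and fixed in ice-cold 70% ethanol. DNA was denatured in 2 M HCl and neutralized with borate. Cells were stained with fluorescein anti-BrdU and with propidium iodide plus RNase A, then analysed by flow cytometry at 488 nm.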

RPMI-8226 [8] = test: Cell cycle arrest in human RPMI8226 cells assessed as accumulation at sub-G1 phase after 24 hrs using propidium iodide and BrdU staining by flow cytometry; format: functional, cell-based
Summary of the method: (§2)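 Asynchronously growing RPMI-8226 multiple myeloma cells were exposed for 24 h. Cells were double-stained with propidium iodide and BrdU and analysed by flow cytometry for G1, S, G2/M and BrdU-positive fractions. The subG1 population was taken as indicative of apoptosis.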

[9] = target: Dual specificity mitogen-activated protein kinase kinase 1 (Homo sapiens) (UniProt Q02750); test: Inhibition of human recombinant MEK1 at 10 uM
[10] = target: Casein kinase I isoform alpha (Homo sapiens) (UniProt P48729); test: Inhibition of human recombinant CK1 at 10 uM
MCF7 [11] = test: Cell cycle arrest in human MCF7 cells assessed as accumulation at sub-G1 phase after 24 hrs using propidium iodide and BrdU staining by flow cytometry; format: functional, cell-based; summary of the method: as §1
MCF7 [12] = test: Cell cycle arrest in human MCF7 cells assessed as accumulation at G2/M phase after 24 hrs using propidium iodide and BrdU staining by flow cytometry; format: functional, cell-based; summary of the method: as §1
[13] = target: MAP kinase-activated protein kinase 5 (Homo sapiens) (UniProt Q8IW41); test: Inhibition of human recombinant PRAK at 10 uM
[14] = target: T1, Retinoblastoma-associated protein (Homo sapiens); test: Inhibition of retinoblastoma protein in human HT-29 cells assessed as reduction of cyclin A level at 2.5 to 40 uM after 24 hrs by immunoblotting; format: cell-based
RPMI-8226 [15] = test: Cell cycle arrest in human RPMI8226 cells assessed as decrease in S phase cell population after 24 hrs using propidium iodide and BrdU staining by flow cytometry; format: functional, cell-based; summary of the method: as §2
[16] = target: Glycogen synthase kinase-3 alpha (Homo sapiens) (UniProt P49840); test: Inhibition of human recombinant GSK3A at 10 uM
[17] = target: CDK9/cyclin T1 (Homo sapiens) (UniProt O60563+P50750); test: Inhibition of human recombinant CDK9/cyclin T1 at 10 uM; format: protein-complex assay
[18] = target: Glycogen synthase kinase-3 beta (Homo sapiens) (UniProt P49841); test: Inhibition of human recombinant GSK3B at 10 uM
[19] = target: Cyclin-dependent kinase 7/ cyclin H (Homo sapiens) (UniProt P51946+P50613); test: Inhibition of human recombinant CDK7/cyclin H/MAT1 at 10 uM; format: protein-complex assay
RPMI-8226 [20] = test: Cell cycle arrest in human RPMI8226 cells assessed as reduction of actively replicating DNA level at 80 uM after 24 hrs using propidium iodide and BrdU staining by flow cytometry; format: functional, cell-based; summary of the method: as §2
[21] = target: Casein kinase II (Homo sapiens) (UniProt P67870+P68400+P19784); test: Inhibition of human recombinant CK2 at 10 uM; format: protein-complex assay
U2OS [22] = details: Homo sapiens, 10 uM
RPMI-8226 [23] = test: Cell cycle arrest in human RPMI8226 cells assessed as accumulation at G2/M phase after 24 hrs using propidium iodide and BrdU staining by flow cytometry; format: functional, cell-based; summary of the method: as §2
[24] = target: Cellular tumor antigen p53 (Homo sapiens) (UniProt P04637); test: Induction of p53-dependent transcriptional activity in human MCF7 cells assessed as increase of p21 WAF1 level at 20 uM after 24 hrs by immunofluorescence assay; format: cell-based
MCF7 [25] = test: Cell cycle arrest in human MCF7 cells assessed as reduction of actively replicating DNA level at 80 uM after 24 hrs using propidium iodide and BrdU staining by flow cytometry; format: functional, cell-based; summary of the method: as §1

Chain of Cyclin-dependent kinase 5/CDK5 activator 1 (Q00535 whole entry): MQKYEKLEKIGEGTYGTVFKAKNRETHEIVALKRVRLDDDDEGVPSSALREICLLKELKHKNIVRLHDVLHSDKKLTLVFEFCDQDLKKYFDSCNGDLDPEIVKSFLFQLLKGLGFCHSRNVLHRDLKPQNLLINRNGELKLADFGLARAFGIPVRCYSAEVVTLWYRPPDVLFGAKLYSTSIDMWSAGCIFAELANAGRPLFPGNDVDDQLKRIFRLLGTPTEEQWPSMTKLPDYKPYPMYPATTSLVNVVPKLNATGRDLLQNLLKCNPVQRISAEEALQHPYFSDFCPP
Chain of Cyclin-dependent kinase 5/CDK5 activator 1 (Q15078 whole entry, further chain): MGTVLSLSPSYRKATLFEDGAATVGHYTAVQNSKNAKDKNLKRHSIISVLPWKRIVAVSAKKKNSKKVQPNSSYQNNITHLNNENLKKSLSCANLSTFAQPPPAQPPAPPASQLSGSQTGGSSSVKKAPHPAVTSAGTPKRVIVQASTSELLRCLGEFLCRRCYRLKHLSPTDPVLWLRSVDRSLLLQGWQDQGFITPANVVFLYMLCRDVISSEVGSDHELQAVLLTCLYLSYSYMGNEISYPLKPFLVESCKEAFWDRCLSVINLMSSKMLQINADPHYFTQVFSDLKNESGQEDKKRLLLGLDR
Chain of Ribosomal protein S6 kinase alpha-5 (Homo sapiens) (O75582 whole entry, looked up): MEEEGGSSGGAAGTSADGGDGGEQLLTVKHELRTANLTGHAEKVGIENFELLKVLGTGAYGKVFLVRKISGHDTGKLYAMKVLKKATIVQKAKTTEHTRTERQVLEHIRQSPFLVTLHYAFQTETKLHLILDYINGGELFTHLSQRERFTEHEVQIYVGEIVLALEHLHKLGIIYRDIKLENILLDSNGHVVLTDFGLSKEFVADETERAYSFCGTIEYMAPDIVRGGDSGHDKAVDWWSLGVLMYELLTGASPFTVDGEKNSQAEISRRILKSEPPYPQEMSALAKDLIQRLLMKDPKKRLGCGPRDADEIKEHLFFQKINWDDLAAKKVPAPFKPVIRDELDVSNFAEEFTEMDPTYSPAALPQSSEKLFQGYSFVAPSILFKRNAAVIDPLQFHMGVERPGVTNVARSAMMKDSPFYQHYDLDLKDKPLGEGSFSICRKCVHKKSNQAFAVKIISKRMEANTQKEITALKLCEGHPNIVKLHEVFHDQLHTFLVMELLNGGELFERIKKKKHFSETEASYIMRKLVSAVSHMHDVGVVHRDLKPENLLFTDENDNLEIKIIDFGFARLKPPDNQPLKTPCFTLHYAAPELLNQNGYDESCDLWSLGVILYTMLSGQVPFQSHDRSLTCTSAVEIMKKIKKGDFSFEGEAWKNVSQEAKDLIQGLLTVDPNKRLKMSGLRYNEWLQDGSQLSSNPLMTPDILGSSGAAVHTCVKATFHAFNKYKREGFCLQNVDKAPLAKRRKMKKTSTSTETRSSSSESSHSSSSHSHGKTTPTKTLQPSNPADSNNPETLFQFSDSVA
Chain of Cellular tumor antigen p53 (Homo sapiens) (P04637 whole entry, looked up): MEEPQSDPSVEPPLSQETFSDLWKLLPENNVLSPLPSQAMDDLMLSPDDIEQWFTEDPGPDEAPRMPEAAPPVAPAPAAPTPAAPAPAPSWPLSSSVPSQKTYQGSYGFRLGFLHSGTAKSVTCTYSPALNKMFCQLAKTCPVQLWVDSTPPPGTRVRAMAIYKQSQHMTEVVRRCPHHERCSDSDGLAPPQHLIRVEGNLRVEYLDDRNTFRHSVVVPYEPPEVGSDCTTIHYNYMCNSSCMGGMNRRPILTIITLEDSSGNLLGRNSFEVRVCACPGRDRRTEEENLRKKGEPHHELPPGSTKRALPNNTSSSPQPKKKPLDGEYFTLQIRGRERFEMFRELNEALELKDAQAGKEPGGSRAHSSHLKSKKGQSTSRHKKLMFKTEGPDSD
Chain of MAP kinase-activated protein kinase 5 (Homo sapiens) (Q8IW41 whole entry): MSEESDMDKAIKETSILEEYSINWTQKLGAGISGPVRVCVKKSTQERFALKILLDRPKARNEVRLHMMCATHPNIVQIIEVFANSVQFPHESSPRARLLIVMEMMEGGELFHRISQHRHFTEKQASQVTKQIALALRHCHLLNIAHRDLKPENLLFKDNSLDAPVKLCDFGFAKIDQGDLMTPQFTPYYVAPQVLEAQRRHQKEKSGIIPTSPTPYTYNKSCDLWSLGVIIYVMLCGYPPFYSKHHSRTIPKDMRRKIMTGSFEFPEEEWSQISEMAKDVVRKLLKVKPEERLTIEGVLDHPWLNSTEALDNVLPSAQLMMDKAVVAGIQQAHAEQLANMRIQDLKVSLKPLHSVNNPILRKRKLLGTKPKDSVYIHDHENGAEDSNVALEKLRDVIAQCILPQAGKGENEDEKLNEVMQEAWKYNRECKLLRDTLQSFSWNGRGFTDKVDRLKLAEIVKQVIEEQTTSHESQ
Chain of Glycogen synthase kinase-3 beta (Homo sapiens) (P49841 whole entry, looked up): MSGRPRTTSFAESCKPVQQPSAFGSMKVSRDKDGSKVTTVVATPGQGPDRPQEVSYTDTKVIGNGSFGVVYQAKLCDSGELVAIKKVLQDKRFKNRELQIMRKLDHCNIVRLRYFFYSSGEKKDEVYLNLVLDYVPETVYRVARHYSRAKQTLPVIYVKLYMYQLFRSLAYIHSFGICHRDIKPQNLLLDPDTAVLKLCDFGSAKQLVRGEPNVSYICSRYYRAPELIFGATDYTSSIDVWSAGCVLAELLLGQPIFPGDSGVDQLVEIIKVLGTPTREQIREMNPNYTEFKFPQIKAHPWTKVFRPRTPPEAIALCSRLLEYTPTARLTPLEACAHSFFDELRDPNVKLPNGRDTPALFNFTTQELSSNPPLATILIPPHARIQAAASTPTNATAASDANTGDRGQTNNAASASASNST
Chain of Casein kinase I isoform alpha (Homo sapiens) (P48729 2-337 limits assumed): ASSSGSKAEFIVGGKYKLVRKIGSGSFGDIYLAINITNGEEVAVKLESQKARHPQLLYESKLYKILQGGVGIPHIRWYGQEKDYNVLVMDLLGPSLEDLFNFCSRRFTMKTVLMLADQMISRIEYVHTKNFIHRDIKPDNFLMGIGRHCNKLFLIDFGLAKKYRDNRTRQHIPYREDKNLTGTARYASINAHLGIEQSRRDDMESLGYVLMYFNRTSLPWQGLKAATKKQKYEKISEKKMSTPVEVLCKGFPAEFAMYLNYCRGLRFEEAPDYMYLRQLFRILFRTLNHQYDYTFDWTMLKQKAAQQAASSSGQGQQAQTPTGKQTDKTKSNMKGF
Chain of CDK9/cyclin T1 (O60563 whole entry): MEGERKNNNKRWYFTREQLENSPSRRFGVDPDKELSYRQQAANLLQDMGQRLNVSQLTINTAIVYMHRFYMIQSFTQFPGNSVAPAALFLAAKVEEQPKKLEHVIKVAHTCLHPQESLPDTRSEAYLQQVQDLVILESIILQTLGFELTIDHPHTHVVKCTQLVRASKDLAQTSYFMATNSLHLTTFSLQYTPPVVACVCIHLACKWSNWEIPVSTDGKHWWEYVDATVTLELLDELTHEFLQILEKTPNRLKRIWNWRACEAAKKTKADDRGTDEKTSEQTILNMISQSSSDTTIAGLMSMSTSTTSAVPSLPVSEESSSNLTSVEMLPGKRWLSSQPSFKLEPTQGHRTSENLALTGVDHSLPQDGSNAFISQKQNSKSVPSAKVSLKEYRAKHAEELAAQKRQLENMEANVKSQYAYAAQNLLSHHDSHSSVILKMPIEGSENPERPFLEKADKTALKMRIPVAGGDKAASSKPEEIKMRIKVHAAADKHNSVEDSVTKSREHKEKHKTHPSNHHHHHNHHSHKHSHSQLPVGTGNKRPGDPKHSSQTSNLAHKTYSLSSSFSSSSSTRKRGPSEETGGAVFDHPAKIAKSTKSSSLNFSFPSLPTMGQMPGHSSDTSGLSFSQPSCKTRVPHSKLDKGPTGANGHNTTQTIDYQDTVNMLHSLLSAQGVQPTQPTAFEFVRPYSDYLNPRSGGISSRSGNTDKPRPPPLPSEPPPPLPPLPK
Chain of CDK9/cyclin T1 (P50750 whole entry): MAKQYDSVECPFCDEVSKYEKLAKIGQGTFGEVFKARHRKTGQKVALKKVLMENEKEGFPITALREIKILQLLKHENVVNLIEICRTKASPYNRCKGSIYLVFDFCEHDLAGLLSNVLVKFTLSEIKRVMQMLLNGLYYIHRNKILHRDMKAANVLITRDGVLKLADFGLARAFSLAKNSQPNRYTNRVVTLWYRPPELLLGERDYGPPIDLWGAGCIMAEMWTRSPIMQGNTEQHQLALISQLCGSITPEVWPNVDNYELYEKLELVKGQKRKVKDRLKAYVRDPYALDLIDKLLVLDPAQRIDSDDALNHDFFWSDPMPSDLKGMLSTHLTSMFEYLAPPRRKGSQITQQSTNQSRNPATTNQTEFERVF
Chain of Glycogen synthase kinase-3 alpha (Homo sapiens) (P49840 2-483 limits assumed): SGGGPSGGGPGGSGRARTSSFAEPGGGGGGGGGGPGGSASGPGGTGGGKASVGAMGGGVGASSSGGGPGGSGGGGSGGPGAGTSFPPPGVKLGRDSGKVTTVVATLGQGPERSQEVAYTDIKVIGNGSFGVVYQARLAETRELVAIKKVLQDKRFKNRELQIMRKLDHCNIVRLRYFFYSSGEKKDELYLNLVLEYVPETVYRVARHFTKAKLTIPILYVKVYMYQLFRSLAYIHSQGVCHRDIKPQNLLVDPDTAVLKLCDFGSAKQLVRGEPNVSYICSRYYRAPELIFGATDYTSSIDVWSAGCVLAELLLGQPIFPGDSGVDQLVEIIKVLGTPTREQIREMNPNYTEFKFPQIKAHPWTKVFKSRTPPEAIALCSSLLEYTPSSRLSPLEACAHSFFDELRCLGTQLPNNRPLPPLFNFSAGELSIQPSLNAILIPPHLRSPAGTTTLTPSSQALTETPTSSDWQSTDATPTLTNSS

With `CN1CC[C@H](c2c(O)cc(O)c3c(=O)cc(-c4ccccc4Cl)oc23)[C@H](O)C1` [ALVOCIDIB] the inhibition at 0.1 µM (U2OS [1]) was 62%.
`CC[C@H](CO)Nc1nc(NCc2ccccc2)c2n[nH]c(C(C)C)c2n1` was tested, and the pIC50 [2] was 6.80, the pIC50 (CDK9/cyclin T1) was 6.00 and the pIC50 [3] was 6.70. The pIC50 [4] was 7.40.
In the case of `CC[C@H](CO)Nc1nc(NCc2ccccc2)c2ncn(C(C)C)c2n1`, the inhibition [5] was 29%, the inhibition [6] was “inactive” and the Activity (MCF7 [7]) was “Active”. For the same compound, the Activity (RPMI-8226 [8]) was “Active”, the inhibition [9] was 38% and the inhibition [10] was 1%. The Activity (MCF7 [11]) was “Active”, the Activity (MCF7 [12]) was “Active” and the inhibition [13] was 28%. For the same compound, the inhibition [14] was “Active”, the Activity (RPMI-8226 [15]) was “Active” and the inhibition [16] was 13%. For the same compound, the inhibition [17] was 87%, the inhibition [18] was 25% and the inhibition [19] was 87%. For the same compound, the Activity (RPMI-8226 [20]) was “Active”, the inhibition [21] was 10% and the inhibition (U2OS [22]) was “inactive”. The Activity (RPMI-8226 [23]) was “Active”, the Activity [24] was “Active” and the Activity (MCF7 [25]) was “Active”.
